Test [1] has as its system Epilachna. Kind of test: Antifeedant activity against third-instar larval stage of Epilachna paenulata infested cucurbita maxima leaves assessed as decrease in food consumption at 0.25 to 4 ug/cm2 measured after 6 days by no choice leaf disk assay relative to untreated control. The class given is functional, organism-based. A digest of the protocol:
(§1)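 No-choice test: four third-instar E. paenulata larvae per Petri dish fed C. maxima leaves (renewed every 48 h) with known amounts of compound or solvent applied by syringe. Six replicates per treatment, plus unfed starved controls. Leaf consumption, body weight and mortality recorded every 24 h.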

Test [2] concerns Epilachna. Kind of test: Antifeedant activity against third-instar larval stage of Epilachna paenulata infested cucurbita maxima leaves assessed as increase in larval mortality measured at 96 hr by no choice leaf disk assay. The class given is functional. In a few lines: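 Same no-choice setup (four third-instar larvae per dish, treated C. maxima leaves renewed every 48 h, six replicates, mortality scored every 24 h). LD50 derived by probit analysis of mortality at 96 h.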

Test [3] concerns Epilachna. Briefly: Antifeedant activity against third-instar larval stage of Epilachna paenulata infested cucurbita maxima leaves assessed as decrease in food consumption at 0.25 to 4 ug/cm2 measured after 48 hr by no choice leaf disk assay relative to untreated control. The format is functional, organism-based. In a few lines:
as §1

The subject of test [4] is Epilachna. Briefly: Antifeedant activity against third-instar larval stage of Epilachna paenulata infested cucurbita maxima leaves assessed as feeding reduction after 24 hr by leaf disk choice assay. The class given is functional. In a few lines:
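Leaf-disk choice test: two C. maxima seedling cotyledons in a Petri dish under a glass disk with two 1 cm² holes. One third-instar larva placed equidistant from treated and solvent-control disks, fed 24 h. Area eaten estimated visually by quarters, always by the same operator. AI% = (1 − T/C) × 100; Wilcoxon signed paired rank test, α = 0.05.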

Test [5] has as its system Epilachna. Kind of test: Antifeedant activity against third-instar larval stage of Epilachna paenulata infested cucurbita maxima leaves assessed as decrease in food consumption at 0.25 to 4 ug/cm2 measured after 24 hr by no choice leaf disk assay relative to untreated control. The format is functional, organism-based. In a few lines:
as §1

For test [6], the system named is Epilachna. Briefly: Antifeedant activity against third-instar larval stage of Epilachna paenulata infested cucurbita maxima leaves assessed as decrease in larval weight gain at 0.25 to 4 ug/cm2 measured after 144 hr by no choice leaf disk assay relative to untreated control. The class given is functional, organism-based. A digest of the protocol: as §1
The test system of test [7] is Epilachna. Kind of test: Antifeedant activity against third-instar larval stage of Epilachna paenulata infested cucurbita maxima leaves assessed as larval mortality at 0.25 to 4 ug/cm2 measured after 24 hr by no choice leaf disk assay relative to untreated control. The format is functional. A digest of the protocol: as §1
Test [8] has as its system Epilachna. Kind of test: Antifeedant activity against third-instar larval stage of Epilachna paenulata infested cucurbita maxima leaves assessed as decrease in larval weight gain at 1 to 4 ug/cm2 measured after 96 hr by no choice leaf disk assay relative to untreated control. The format is functional, organism-based. A digest of the protocol: as §1

The source made the active and inactive calls. The rule behind the calls is not given here.

In the case of `C/C=C(\C)C(=O)O[C@H]1C[C@@H](OC(C)=O)[C@@]2(C(=O)OC)CO[C@H]3[C@@H](O)[C@@](C)([C@]45O[C@@]4(C)[C@@H]4C[C@H]5O[C@@H]5OC=C[C@@]54O)[C@H]4[C@]1(CO[C@]4(O)C(=O)OC)[C@@H]32` [AZADIRACHTIN A], the outcome in test [1] and in test [3] was Active. Besides, the LD50 in test [2] was determined as 1.24 microg/cm2. In addition, the ED50 in test [4] is given as 0.72 microg/cm2. Besides, the result in test [5] was inactive.

For `CC(=O)O[C@@H]1C[C@H](O)[C@@]23CO[C@@H](O)[C@]1(C)[C@@H]2C[C@@H](O)[C@]1(C)[C@@H]3C(=O)[C@H](OC(C)=O)[C@@]2(C)[C@H](c3ccoc3)C[C@H]3O[C@]321` [TOOSENDANIN], the ED50 in test [4] is given as 3.69 microg/cm2.

For `CC(=O)O[C@@H]1C[C@H](O)[C@@]23COC(O)[C@]1(C)[C@@H]2C[C@@H](O)[C@]1(C)[C@@H]3[C@H](O)C(=O)[C@@]2(C)[C@H](c3ccoc3)C[C@H]3O[C@@]312` (stereo partly drawn) [MELIARTENIN], the outcome in test [1], in test [6], in test [5] and in test [8] was Active. Also, in test [7], the mortality (in general, the share of the test organisms that died) worked out at 20%. Also, the LD50 in test [2] is 0.76 microg/cm2. Besides, the ED50 in test [4] came out at 0.8 microg/cm2.
